Data as given in ChEMBL document CHEMBL1125652, “Kynurenic acid derivatives. Structure-activity relationships for excitatory amino acid antagonism and identification of potent and selective antagonists at the glycine site on the N-methyl-D-aspartate receptor” (J Med Chem, 1991).
pIC50: −log10 of the molar value. Calls of active or inactive are those of the source. The rule behind the calls is not given here.

Assays:
[1] = molecular target: Glutamate NMDA receptor; assay: Inhibition of [3H]glycine binding to glycine site of N-methyl-D-aspartate glutamate receptor in rat cortical membranes; format: cell membranes, Membrane
[2] = molecular target: T1, Glutamate NMDA receptor (Rattus norvegicus) (UniProt P35439+Q00959+Q00960+Q00961+Q62645+Q8VHN2+Q9R1M7); assay: Apparent dissociation constant of [3H]glycine from N-methyl-D-aspartate glutamate receptor in rat cortical slice preparation expressed as log values.
Method in brief: (§1)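 Rat cortical slice preparation; test compound antagonism of depolarizations evoked by agonists N-methyl-D-aspartic acid, quisqualic acid or kainic acid, expressed as apparent Kb.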

[3] = molecular target: T2, Glutamate receptor ionotropic, kainate (Rattus norvegicus) (UniProt P22756+Q01812+P42260+P42264+Q63273); assay: Apparent dissociation constant of [3H]kainate from Ionotropic glutamate receptor ionotropic kainate was determined in rat cortical slice preparation; method in brief: as §1
[4] = molecular target: T1, Glutamate NMDA receptor (Rattus norvegicus); assay: Apparent dissociation constant of [3H]-glycine from N-methyl-D-aspartate glutamate receptor in rat cortical slice preparation at 100 uM; Inactive; method in brief: as §1
[5] = molecular target: T3, Glutamate receptor ionotropic, AMPA (Rattus norvegicus) (UniProt P19491+P19492+P19493+P19490); assay: Apparent dissociation constant of [3H]AMPA from quisqualate receptor of rat cortical slices; format: protein-complex assay; method in brief: as §1
[6] = molecular target: Glutamate receptor ionotropic, kainate; assay: Inhibition of [3H]-kainic acid binding to kainate receptor of rat cortical membrane
[7] = molecular target: Glutamate receptor ionotropic, AMPA (Rattus norvegicus, UniProt P19490+P19491+P19492+P19493); assay: Inhibition of [3H]-AMPA binding to AMPA receptor of rat cortical membrane
[8] = molecular target: Glutamate NMDA receptor; assay: Inhibition of [3H]-glutamate binding to N-methyl-D-aspartate glutamate receptor of rat cortical membranes; format: cell membranes, Membrane
[9] = molecular target: Glutamate NMDA receptor; assay: Inhibition of [3H]glycine binding to N-methyl-D-aspartate glutamate receptor of rat cortical membranes; format: cell membranes, Membrane
Method in brief: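 [3H]Glycine radioligand binding to rat cortical membranes. IC50 is the concentration inhibiting 50% of specific binding, taken from at least two experiments and given as the mean of two to four determinations (geometric mean).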

[10] = molecular target: T2, Glutamate receptor ionotropic, kainate (Rattus norvegicus); assay: Apparent dissociation constant of [3H]kainate from ionotropic glutamate receptor kainate of rat cortical slice at 100 uM; Inactive; format: protein-complex assay; method in brief: as §1
[11] = molecular target: T3, Glutamate receptor ionotropic, AMPA (Rattus norvegicus); assay: Apparent dissociation constant of [3H]AMPA from Quisqualate receptor was determined in rat cortical slice preparation at 100 uM; Inactive; method in brief: as §1
[12] = molecular target: T1, Glutamate NMDA receptor (Rattus norvegicus); assay: Apparent dissociation constant of [3H]glycine from N-methyl-D-aspartate glutamate receptor of rat cortical slices; format: protein-complex assay
Method in brief: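 Antagonism of NMDA-induced depolarizations in a rat cortical slice preparation, where endogenous glycine is present at supersaturating levels. Apparent Kb was obtained from dose ratios, with a dose ratio under 2 at a stated concentration reported as ">". Kb values are means of at least three experiments.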

[13] = molecular target: T2, Glutamate receptor ionotropic, kainate (Rattus norvegicus); assay: Apparent dissociation constant for [3H]kainate from Ionotropic glutamate receptor kainate of rat cortical slices; format: protein-complex assay
Method in brief: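 Functional antagonism of kainate-induced depolarizations in rat cortical slices. Apparent Kb was obtained from dose ratios, with a dose ratio under 2 at a stated concentration reported as ">". Kb values are means of at least three experiments.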

SMILES	pIC50 [1]	-Log 1/Kb [2]	Kb [3]	further results
O=C(O)c1cc(O)c2ccc(Br)cc2n1	6.07	5.1		
Cc1cc2[nH]c(=O)c(=O)[nH]c2cc1C	5.64			
Cc1cccc2nc(C(=O)O)cc(O)c12	5.68	4.68		
Cc1cc2[nH]c(=O)c(=O)n(C)c2cc1C	5.18		47 µM	
O=C(O)c1cc(O)c2c(Br)cccc2n1		4.7		
CCCc1ccc2c(O)cc(C(=O)O)nc2c1	< 4.00			
O=C(O)c1cc(O)c2cc(C(F)(F)F)ccc2n1			> 100 µM	Kb [4]: inactive; Kb [5]: > 100 µM
O=C(O)c1cc(O)c2ccc(F)cc2n1		4.5		
CCc1cc(Cl)c2c(O)cc(C(=O)O)nc2c1	5.31	4.42		
O=C(O)c1cc(O)c2cc(Cl)ccc2n1	< 4.00		19 µM	pIC50 [6]: < 3.52; pIC50 [7]: 4.39; pIC50 [8]: < 3.52
O=C(O)c1cc(O)c2cc(Br)ccc2n1			30 µM	Kb [5]: 28 µM
CCc1cc(Br)cc2nc(C(=O)O)cc(O)c12	7.18	5.75		
O=c1[nH]c2ccc(Cl)cc2[nH]c1=O	5.08			
Cc1ccc2c(O)cc(C(=O)O)nc2c1	5.74	4.47		
CCc1cc(Br)c2c(O)cc(C(=O)O)nc2c1	5.49	4.72		
O=c1[nH]c2cc([N+](=O)[O-])c([N+](=O)[O-])cc2[nH]c1=O [DNQX]				pIC50 [9]: 5.35
Cc1cc(Br)cc2nc(C(=O)O)cc(O)c12	5.96	5.58		
COc1cc(C(=O)O)nc2cc(Cl)cc(Cl)c12	4.00			Kb [10]: inactive; Kb [4]: inactive; Kb [11]: inactive

SMILES	pIC50 [1]	-Log 1/Kb [2]	Kb [3]	further results
O=C(O)c1cc(=O)c2ccccc2[nH]1 [TRANSTORINE]			89 µM	pIC50 [6]: < 3.00; pIC50 [7]: 4.00
COc1ccc2nc(C(=O)O)cc(O)c2c1			32 µM	Kb [4]: inactive; Kb [5]: 87 µM
Cc1ccc2nc(C(=O)O)cc(O)c2c1			59 µM	Kb [4]: inactive; Kb [5]: 66 µM
CSc1ccc2nc(C(=O)O)cc(O)c2c1			43 µM	Kb [5]: 56 µM
Cc1cc(C)c2c(O)cc(C(=O)O)nc2c1	6.27	5.16		
O=C(O)c1cc(O)c2c(F)cccc2n1		4.39		
Cn1c(C(=O)O)cc(=O)c2c(Cl)cc(Cl)cc21	< 4.00			Kb [10]: inactive; Kb [4]: inactive; Kb [11]: inactive
CCc1ccc2nc(C(=O)O)cc(O)c2c1			> 100 µM	Kb [4]: inactive; Kb [5]: > 100 µM
O=C(O)c1cc(O)c2c(Cl)cc(I)cc2n1	6.19	5		
O=C(O)c1cc(O)c2c(C(F)(F)F)cccc2n1		4.46		
O=C(O)c1cc(O)c2c(Br)cc(Br)cc2n1	7.07	5.8		
Oc1nc2ccc(Cl)cc2nc1O			26 µM	
CCc1ccc2c(O)cc(C(=O)O)nc2c1	< 4.00	3.82		
CSc1ccc2c(O)cc(C(=O)O)nc2c1		2.67		
O=C(O)c1cc(O)c2c(Cl)cc(Cl)cc2n1	6.70		> 30 µM	pIC50 [6]: < 3.52; pIC50 [8]: < 4.00
COc1nc2cc(C)c(C)cc2nc1OC	< 4.00			
O=C(O)c1cc(O)c2ccc([N+](=O)[O-])cc2n1		4.11		
O=[N+]([O-])c1cc2nc(O)c(O)nc2cc1[N+](=O)[O-]				Kb [12]: 5.3 µM; Kb [13]: 1.29 µM
